# What was measured:
# PAM212 keratinocytes = assay: PAM212 keratinocyte growth inhibition with UVA light; type: cell-based, mouse; details: plus UVA light
# [1] = test system: MCF-7 breast carcinoma cell line; details: read-out: IC50, phototoxicity; cited from earlier work
# [2] = known measured logP used in the discussion; ref not given; cited from earlier work
# [3] = Solubility maximum under the assay's conditions; type: physicochemical; details: 37 °C, plasma or biological fluid, kinetic from dmso stock
# plasmid pZeoSV DNA = assay: Plasmid DNA nicking and unwinding assay with UVA light; type: biochemical; details: for Percentage of nicked plasmid: neutral agarose gels
# Outline: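 pZeoSV plasmid (75 ng per 10 μL) in TE buffer (10 mM Tris–HCl, 1 mM EDTA, pH 8), with test compound added from a 100× DMSO concentrate. UVA (320–400 nm) was given as for the cell cultures: 2.4 mW/cm2, 1.28 J/cm2. Aliquots taken before and after UVA were run on 1.2% neutral (Tris-acetate-EDTA) or alkaline agarose and stained with ethidium bromide. Percent nicked plasmid came from band image analysis.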
smiles,measurement,setting,value
"O=c1ccc2ccc(O)cc2o1 [Compound 1, umbelliferone]",photo-activity on keratinocyte growth (in words),PAM212 keratinocytes,no activity
same,IC50,[1],476 µM
"Cc1cc(=O)oc2c(C)c(O)ccc12 [Compound 12, 4,8-dimethyl-7-hydroxycoumarin]",logP,[2],2.1
"Cc1cc(=O)oc2c(C)c(O)c([N+](=O)[O-])cc12 [Compound 18, 4,8-dimethyl-6-nitro-7-hydroxycoumarin]",photo-activity on keratinocyte growth (in words),PAM212 keratinocytes,no photocytotoxicity
same,solubility,[3],100 µM
"Cc1c(O)ccc2c(C(F)(F)F)cc(=O)oc12 [Compound 37, 4-trifluoromethyl-8-methyl-7-hydroxycoumarin]",photo-activity on keratinocyte growth (in words),PAM212 keratinocytes,inactive
"O=c1cc(C(F)(F)F)c2ccc(O)cc2o1 [Compound 47, 4-trifluoromethyl-7-hydroxycoumarin]",photo-activity on keratinocyte growth (in words),PAM212 keratinocytes,inactive
"C=CCOc1ccc2c(C)c(Br)c(=O)oc2c1C [Compound 58, 4,8-dimethyl-3-bromo-7-allyloxycoumarin]",Percentage of nicked plasmid,plasmid pZeoSV DNA; 1 μM coumarin plus UVA light,3.2%
same,Percentage of nicked plasmid,plasmid pZeoSV DNA; 10 μM coumarin plus UVA light,12.0%
same,Percentage of nicked plasmid,plasmid pZeoSV DNA; 100 μM coumarin plus UVA light,20.2%
same,effect on plasmid DNA (in words),"plasmid pZeoSV DNA; plus UVA light, neutral gels",concentration-dependent alteration in migration
"Cc1c(F)c(=O)oc2c(C)c(O)ccc12 [Compound 68, 3-fluoro-4,8-dimethyl-7-hydroxycoumarin]",photo-activity on keratinocyte growth (in words),PAM212 keratinocytes,no activity
"Cc1c(I)c(=O)oc2c(C)c(O)ccc12 [Compound 71, 3-Iodo-4,8-dimethyl-7-hydroxycoumarin]",Percentage of nicked plasmid,plasmid pZeoSV DNA; 1 μM coumarin plus UVA light,6.8%
same,Percentage of nicked plasmid,plasmid pZeoSV DNA; 10 μM coumarin plus UVA light,80.2%
same,Percentage of nicked plasmid,plasmid pZeoSV DNA; 100 μM coumarin plus UVA light,98.6%
same,linearization of the plasmid compared to the 7-allyloxy ethers 14 and 58,plasmid pZeoSV DNA; plus UVA light,nearly five times greater linearization
same,effect on plasmid DNA (in words),"plasmid pZeoSV DNA; plus UVA light, alkaline gels",Generally similar results
same,effect on plasmid DNA (in words),"plasmid pZeoSV DNA; plus UVA light, neutral gels",concentration-dependent alteration in migration
